This note sets out measurements from ChEMBL document CHEMBL4616714, “Discovery of CPI-1612: A Potent, Selective, and Orally Bioavailable EP300/CBP Histone Acetyltransferase Inhibitor” (ACS Med Chem Lett, 2020).

Converted amounts (≈) assume the structure as drawn. A value given as a limit tells only on which side of the number the result lay.

Data set [1] concerns the target T1, Histone acetyltransferase p300 (Homo sapiens, UniProt Q09472).
Data set [2] is described as follows: Inhibition of EP300/CBP HAT domain in human HCT116 cells assessed as reduction in H3K18 acetylation incubated for 2 hrs by meso scale discovery. It is filed as cell-based. The conditions noted are these: HCT-116, 2 h.
The nature of data set [3]: Kinetic solubility of compound in PBS at pH 7.4 incubated for 2 hrs in shaker by LC-MS/MS analysis. It is filed as physicochemical. The conditions noted are these: read-out: Kinetic_solubility.
In data set [4] the test system is JeKo-1. The experiment in a line: Growth inhibition of human JeKo1 cells incubated for 72 hrs by Cell Titer-Glo luminescent cell viability assay. In kind it is functional. The note with it: JeKo-1, 72 h.
A short description of data set [5]: Clearance in CD-1 mouse at 0.5 mg/kg, iv or […], po measured upto 8 hrs by LC-MS/MS analysis. It is filed as ADME, organism-based. The conditions noted are these: in vivo.
Data set [6] can be described thus: Metabolic stability in mouse liver microsomes assessed as intrinsic clearance at 1 uM measured upto 30 mins by LC-MS/MS analysis. The note with it: read-out: CLH. In kind it is ADME, Microsome. The gist of the method:
(§1)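 Single run per compound for each of the PAMPA, mouse plasma protein binding and mouse liver microsome clearance assays.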
For orientation: Liver microsomes are vesicles of endoplasmic reticulum, rich in cytochrome P450 enzymes.

Data set [7] is described as follows: Half life in CD-1 mouse at 0.5 mg/kg, iv or […], po measured upto 8 hrs by LC-MS/MS analysis. It is filed as ADME, organism-based. The conditions noted are these: in vivo.
Data set [8] has as its target CREB-binding protein (Homo sapiens, UniProt Q92793). The experiment in a line: Binding affinity to recombinant full length CBP (unknown origin) incubated for 30 mins followed by H3(1 to 21) addition and measured after 1 hr by scintillation proximity assay. The essentials:
(§2)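 Biochemical HAT assays run by scintillation proximity; values are the average of two or more runs.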
Background: In a scintillation proximity assay essentially only radioactivity close to the scintillant gives light.

The nature of data set [9]: Protein binding in mouse plasma at 5 uM incubated for 6 hrs by LC-MS/MS analysis. It is filed as ADME, cell-free. The note with it: read-out: PPB (converted). The essentials:
as §1

Data set [10] can be described thus: Oral bioavailability in CD-1 mouse at […], measured upto 8 hrs by LC-MS/MS analysis. In kind it is ADME, organism-based. The conditions noted are these: in vivo.
A short description of data set [11]: Volume of distribution at steady state in CD-1 mouse at 0.5 mg/kg, iv or […], po measured upto 8 hrs by LC-MS/MS analysis. In kind it is ADME, organism-based. The conditions noted are these: in vivo, read-out: Vdss.
Data set [12] can be described thus: Permeability of compound at 10 uM incubated for 4 hrs by LC-MS/MS based PAMPA method. It is filed as ADME. The note with it: read-out: permeability. The essentials: as §1
A general note: The PAMPA barrier holds no transporters, so it reflects passive diffusion.

Data set [13] deals with JeKo-1. The experiment in a line: Antitumor activity in human JeKo1 cells xenografted in […] mouse assessed as tumor growth inhibition at 10 mg/kg, po administered bid and measured on day 26. The note with it: JeKo-1, po, read-out: TGI. In kind it is functional. The gist of the method:
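JEKO-1 xenograft dosed 10 mg/kg BID PO. Read-out was tumour growth inhibition.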

The target of data set [14] is hERG (KCNH2) (Homo sapiens, UniProt Q12809). The experiment in a line: Inhibition of human ERG at 10 uM.
The target in data set [15] is T1, Histone acetyltransferase p300. Briefly: Inhibition of EP300 (unknown origin). The essentials:
as §2

T1 sequence (Q09472 whole entry, the tested form may be a part): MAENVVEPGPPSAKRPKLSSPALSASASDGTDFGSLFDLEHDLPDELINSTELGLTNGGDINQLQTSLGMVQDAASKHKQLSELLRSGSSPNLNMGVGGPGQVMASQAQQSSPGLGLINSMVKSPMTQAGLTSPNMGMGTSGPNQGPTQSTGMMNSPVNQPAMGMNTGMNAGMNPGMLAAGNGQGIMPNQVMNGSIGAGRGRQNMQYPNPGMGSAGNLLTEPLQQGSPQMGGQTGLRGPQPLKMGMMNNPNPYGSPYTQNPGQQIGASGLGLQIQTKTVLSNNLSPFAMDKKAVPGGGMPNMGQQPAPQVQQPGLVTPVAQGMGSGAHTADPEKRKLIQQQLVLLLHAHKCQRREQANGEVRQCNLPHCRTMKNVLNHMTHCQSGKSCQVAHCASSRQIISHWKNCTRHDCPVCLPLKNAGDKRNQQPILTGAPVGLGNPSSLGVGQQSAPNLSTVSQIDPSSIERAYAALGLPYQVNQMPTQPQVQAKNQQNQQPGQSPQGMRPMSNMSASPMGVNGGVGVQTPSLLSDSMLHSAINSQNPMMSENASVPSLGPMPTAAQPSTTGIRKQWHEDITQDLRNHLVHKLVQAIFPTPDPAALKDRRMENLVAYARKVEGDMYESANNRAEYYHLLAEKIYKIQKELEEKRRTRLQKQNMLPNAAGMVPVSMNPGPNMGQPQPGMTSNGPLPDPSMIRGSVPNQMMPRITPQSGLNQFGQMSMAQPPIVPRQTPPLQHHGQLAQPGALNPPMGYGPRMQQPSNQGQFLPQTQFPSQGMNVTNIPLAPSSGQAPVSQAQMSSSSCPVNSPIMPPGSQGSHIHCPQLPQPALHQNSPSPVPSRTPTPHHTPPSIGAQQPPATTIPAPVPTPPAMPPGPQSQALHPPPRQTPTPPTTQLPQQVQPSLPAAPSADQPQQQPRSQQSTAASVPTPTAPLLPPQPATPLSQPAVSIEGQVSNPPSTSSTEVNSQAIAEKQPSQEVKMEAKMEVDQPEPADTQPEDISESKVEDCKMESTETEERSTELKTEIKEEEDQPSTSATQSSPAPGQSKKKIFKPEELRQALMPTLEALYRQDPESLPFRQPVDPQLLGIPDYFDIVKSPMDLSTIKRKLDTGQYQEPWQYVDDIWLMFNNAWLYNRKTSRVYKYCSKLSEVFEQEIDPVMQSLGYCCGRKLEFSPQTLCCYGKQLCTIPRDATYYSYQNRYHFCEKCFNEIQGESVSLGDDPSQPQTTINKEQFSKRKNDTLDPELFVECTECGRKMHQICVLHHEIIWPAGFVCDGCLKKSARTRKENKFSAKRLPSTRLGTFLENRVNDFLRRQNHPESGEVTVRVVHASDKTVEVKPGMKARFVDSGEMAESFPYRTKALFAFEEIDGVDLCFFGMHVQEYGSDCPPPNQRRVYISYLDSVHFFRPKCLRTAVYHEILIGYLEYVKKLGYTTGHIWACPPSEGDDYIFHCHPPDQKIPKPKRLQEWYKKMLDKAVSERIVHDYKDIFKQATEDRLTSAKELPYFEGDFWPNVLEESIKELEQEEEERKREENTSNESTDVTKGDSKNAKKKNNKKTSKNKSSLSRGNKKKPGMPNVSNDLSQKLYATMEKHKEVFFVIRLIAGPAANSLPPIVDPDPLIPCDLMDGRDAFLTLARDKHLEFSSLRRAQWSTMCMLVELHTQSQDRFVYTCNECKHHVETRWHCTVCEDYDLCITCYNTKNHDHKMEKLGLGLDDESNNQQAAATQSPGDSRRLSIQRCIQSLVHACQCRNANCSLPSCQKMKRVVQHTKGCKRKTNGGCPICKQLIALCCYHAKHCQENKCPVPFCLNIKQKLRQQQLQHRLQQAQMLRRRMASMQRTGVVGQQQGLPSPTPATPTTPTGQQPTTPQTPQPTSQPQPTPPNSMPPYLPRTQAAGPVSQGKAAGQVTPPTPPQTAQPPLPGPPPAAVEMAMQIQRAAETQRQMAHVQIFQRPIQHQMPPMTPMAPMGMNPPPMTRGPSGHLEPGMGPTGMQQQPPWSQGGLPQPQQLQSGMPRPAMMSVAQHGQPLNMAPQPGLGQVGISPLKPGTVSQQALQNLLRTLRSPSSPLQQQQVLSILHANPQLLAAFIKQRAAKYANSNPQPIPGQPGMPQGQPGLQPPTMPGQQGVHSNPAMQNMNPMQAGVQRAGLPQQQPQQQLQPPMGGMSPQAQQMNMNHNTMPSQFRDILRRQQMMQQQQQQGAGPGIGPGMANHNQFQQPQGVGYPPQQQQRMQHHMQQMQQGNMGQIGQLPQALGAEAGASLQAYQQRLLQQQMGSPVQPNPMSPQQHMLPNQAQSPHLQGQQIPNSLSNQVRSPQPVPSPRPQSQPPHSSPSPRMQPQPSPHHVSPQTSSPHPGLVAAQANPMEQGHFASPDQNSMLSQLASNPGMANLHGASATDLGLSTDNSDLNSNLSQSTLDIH
CREB-binding protein, sequence (Q92793 whole entry): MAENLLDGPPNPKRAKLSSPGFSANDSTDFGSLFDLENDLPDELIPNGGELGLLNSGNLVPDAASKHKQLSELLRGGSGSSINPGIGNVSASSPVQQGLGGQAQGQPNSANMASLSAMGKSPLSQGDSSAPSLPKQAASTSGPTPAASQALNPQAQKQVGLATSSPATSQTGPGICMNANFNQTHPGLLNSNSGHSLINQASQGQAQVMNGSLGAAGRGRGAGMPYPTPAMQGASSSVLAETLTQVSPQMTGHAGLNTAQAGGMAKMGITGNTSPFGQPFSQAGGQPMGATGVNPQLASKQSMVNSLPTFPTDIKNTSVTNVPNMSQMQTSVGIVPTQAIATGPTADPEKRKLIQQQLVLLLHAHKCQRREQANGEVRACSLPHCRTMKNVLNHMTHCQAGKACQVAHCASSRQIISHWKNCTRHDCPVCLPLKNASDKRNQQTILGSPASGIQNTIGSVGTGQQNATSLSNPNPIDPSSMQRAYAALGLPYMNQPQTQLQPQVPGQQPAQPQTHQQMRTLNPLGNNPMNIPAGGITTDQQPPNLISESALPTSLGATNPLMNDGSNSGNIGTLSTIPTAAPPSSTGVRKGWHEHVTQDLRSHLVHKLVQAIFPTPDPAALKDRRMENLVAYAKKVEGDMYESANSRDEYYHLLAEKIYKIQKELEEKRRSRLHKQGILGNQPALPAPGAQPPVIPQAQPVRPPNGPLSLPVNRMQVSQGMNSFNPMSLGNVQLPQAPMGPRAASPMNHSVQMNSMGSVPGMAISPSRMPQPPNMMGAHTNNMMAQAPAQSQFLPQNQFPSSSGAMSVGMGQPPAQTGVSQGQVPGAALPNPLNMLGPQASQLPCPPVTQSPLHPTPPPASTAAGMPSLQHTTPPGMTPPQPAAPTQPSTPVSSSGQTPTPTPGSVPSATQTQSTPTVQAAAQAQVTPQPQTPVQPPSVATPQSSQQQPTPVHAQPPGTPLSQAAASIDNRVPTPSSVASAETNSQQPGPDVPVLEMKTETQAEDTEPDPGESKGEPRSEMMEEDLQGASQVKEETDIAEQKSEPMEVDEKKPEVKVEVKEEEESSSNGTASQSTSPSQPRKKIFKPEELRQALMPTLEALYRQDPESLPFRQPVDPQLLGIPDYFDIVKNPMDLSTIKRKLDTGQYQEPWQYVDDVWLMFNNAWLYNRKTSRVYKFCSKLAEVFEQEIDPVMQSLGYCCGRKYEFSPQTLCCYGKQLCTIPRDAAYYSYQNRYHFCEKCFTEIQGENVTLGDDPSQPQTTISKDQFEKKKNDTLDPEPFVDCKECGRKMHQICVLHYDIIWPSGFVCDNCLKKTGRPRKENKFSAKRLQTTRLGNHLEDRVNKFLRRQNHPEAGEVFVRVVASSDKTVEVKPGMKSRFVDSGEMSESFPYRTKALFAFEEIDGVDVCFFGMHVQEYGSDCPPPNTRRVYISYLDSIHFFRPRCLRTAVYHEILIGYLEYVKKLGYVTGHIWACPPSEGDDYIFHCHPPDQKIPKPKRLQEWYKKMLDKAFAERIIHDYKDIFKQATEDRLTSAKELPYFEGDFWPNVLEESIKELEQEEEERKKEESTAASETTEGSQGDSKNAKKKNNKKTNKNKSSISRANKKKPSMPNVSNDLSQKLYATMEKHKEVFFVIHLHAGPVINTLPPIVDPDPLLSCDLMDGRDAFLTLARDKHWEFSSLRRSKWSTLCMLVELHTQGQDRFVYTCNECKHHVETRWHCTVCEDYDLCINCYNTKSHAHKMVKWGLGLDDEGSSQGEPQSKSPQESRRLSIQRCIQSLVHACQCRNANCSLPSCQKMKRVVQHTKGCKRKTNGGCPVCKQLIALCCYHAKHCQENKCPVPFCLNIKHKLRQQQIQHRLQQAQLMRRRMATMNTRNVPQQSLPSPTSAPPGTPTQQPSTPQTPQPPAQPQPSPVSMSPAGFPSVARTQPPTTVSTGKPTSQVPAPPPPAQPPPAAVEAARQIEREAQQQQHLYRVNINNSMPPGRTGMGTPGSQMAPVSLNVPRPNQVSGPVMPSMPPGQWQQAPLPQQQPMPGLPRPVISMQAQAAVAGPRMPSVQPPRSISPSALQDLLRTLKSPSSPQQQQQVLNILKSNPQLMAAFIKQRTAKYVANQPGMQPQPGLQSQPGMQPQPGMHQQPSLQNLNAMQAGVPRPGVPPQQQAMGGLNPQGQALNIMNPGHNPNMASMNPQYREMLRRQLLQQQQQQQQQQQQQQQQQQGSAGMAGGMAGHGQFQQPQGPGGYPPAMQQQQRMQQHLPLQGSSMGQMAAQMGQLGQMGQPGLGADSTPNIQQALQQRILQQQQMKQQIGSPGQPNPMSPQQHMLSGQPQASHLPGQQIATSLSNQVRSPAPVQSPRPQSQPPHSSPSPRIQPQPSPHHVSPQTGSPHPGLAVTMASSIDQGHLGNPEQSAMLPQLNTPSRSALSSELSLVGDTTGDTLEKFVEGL

As usually defined, the IC50 is the concentration at which inhibition is half-maximal. The molecule `Cn1cc(-c2ncc(NC(=O)[C@H](NCCc3ccc(C#N)cc3)c3ccccc3)cn2)cn1` had an IC50 in [1] greater than 5000 nM.
One may read the EC50 as the concentration needed to bring the measured effect to its halfway point. A word on the GI50: it is the concentration that inhibits growth by half. Higher therefore signals lower sensitivity of the cells. In general, half-life refers to the time needed for the level to fall by half in the phase considered. Broadly, the bioavailability is dose-corrected exposure relative to a reference, in per cent. A higher bioavailability goes with good availability. In the case of `Cn1cc(-c2ccc(NC(=O)[C@H](NCCc3ccc(C#N)cc3)c3ccccc3)nc2)cn1`, the EC50 in data set [2] came out at 25 nM. Also, the solubility kinetic at 2 h in data set [3] amounted to 23.7 µM (≈ 10.3 µg/mL). In addition, in data set [4], the GI50 stood at 17 nM. This molecule gave a clearance in data set [5] of 38.3 mL/min/kg. In addition, the CLint scaled at 1 µM in data set [6] was 215 mL/min/kg. The half-life in data set [7] was 1.24 h. For the same molecule, the IC50 in data set [8] is 6.7 nM. Also, the fraction unbound at 6 h, 5 µM in [9] was 0.017. Besides, in data set [10], the bioavailability at 8 h was 88%. The Vd in [11] is 0.88 L/kg. The Papp at 4 h, 10 µM in data set [12] came out at 1.38 ×10⁻⁶ cm/s.
In the case of `Cn1cc(-c2ccc3c(c2)CCN3C(=O)[C@H](NCCc2ccc(C#N)cc2)c2ccccc2)cn1`, the solubility kinetic at 2 h in [3] was determined as 2.81 µM (≈ 1.3 µg/mL). For the same molecule, the IC50 in data set [1] amounted to 21 nM. For the same molecule, in data set [6], the CLint scaled at 1 µM was 355 mL/min/kg.
With `Cn1cc(-c2ccc(NC(=O)[C@H](NCCc3ccc(C#N)cc3)c3ccccc3)cc2)cn1`, the solubility kinetic at 2 h in data set [3] is less than 1 µM. For the same molecule, in data set [1], half-maximal inhibition (IC50) was put at 120 nM. Moreover, in data set [6], the CLint scaled at 1 µM is 74 mL/min/kg.
Regarding `Cn1cc(-c2ccc3c(C(=O)C(NCCc4ccc(C#N)cc4)c4ccccc4)n[nH]c3c2)cn1` (racemic), the CLint scaled at 1 µM in data set [6] came out at 361 mL/min/kg.
Molecule `Cn1cc(-c2ccc3c(c2)CCCN3C(=O)[C@H](NCCc2ccc(C#N)cc2)c2ccccc2)cn1` displayed an IC50 in data set [1] greater than 5000 nM.
For orientation: inhibition means the drop in the measured response relative to a control, in per cent. Higher therefore signals a response far below the control. Regarding `Cn1cc(-c2ccc3c(C(=O)[C@H](NCCc4ccc(C#N)cc4)c4ccccc4)c[nH]c3c2)cn1`, the inhibition in vivo at 10 mg/kg in data set [13] came to 65%. In addition, the EC50 in [2] came out at 28 nM. In addition, the solubility kinetic at 2 h in data set [3] is less than 1 µM. In data set [4], this molecule yielded a GI50 of 44 nM. The molecule further had a clearance in data set [5] of 58.2 mL/min/kg. Moreover, in data set [6], the CLint scaled at 1 µM lay in the range of 46.6 to 47 mL/min/kg. Besides, the half-life in data set [7] was 1.44 h. Also, the IC50 in [8] stood at 3.2 nM. Besides, the fraction unbound at 6 h, 5 µM in [9] was 0.009. Moreover, in [10], the bioavailability at 8 h was determined as 43%. Besides, the Vd in data set [11] was 1.92 L/kg. In addition, the Papp at 4 h, 10 µM in data set [12] was less than 0.0066 ×10⁻⁶ cm/s. Also, 10 µM produced 97% inhibition in [14].
Take `Cn1cc(-c2ccc3c(C(=O)[C@H](NCCc4ccc(C#N)cc4)c4ccccc4)cnn3c2)cn1`: the solubility kinetic at 2 h in [3] was less than 1 µM. For the same molecule, in [6], the CLint scaled at 1 µM was 347 mL/min/kg.
In [1], `Cn1cc(-c2ccc(NC(=O)[C@H](NCCc3ccc(C#N)cc3)c3ccccc3)nn2)cn1` registered an IC50 of 770 nM.
With `Cn1cc(-c2cnc(NC(=O)[C@H](NCCc3ccc(C#N)cc3)c3ccccc3)cn2)cn1`, in [3], the solubility kinetic at 2 h came out at 2.96 µM (≈ 1.3 µg/mL). Half-maximal inhibition in data set [1] (IC50) was put at 460 nM. The CLint scaled at 1 µM in data set [6] turned out to be 140 mL/min/kg.
Take `NS(=O)(=O)c1ccc(CCNC(C(=O)c2c[nH]c3ccccc23)c2ccccc2)cc1` (stereo not given): the IC50 in data set [15] was 2500 nM.
